In ChEMBL document CHEMBL1125414, “A novel class of calcium-entry blockers: the 1[[4-(aminoalkoxy)phenyl]sulfonyl]indolizines” (J Med Chem, 1992):

Experiments:
[1] = Displacement of [3H]nitrendipine binding to L-type calcium channel of Guinea pig cerebral cortex membranes; format: tissue-based, Cavia porcellus
Rattus norvegicus = species on record: Rattus norvegicus; test: Molar concentration required to block [Ca2+] induced contraction of K+ depolarized rat aorta by 50%; format: functional
Method in brief: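 Spiral strips of thoracic aorta from male Wistar rats in modified Krebs solution, 95% O2/5% CO2, 37 °C, depolarized preparation. pD2 taken as negative log molar antagonist concentration reducing maximal contraction by 50%.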

| Structure (SMILES) | IC50 [1] | IC50 (Rattus norvegicus) |
| --- | --- | --- |
| CCCCN(CCCC)CCCOc1ccc(S(=O)(=O)c2c(C(C)(C)C)cn3ccccc23)cc1 | 0.0096 µM | 0.0519 µM |
| CC(C)c1cn2ccccc2c1S(=O)(=O)c1ccc(OCCCNC(C)(C)C)cc1 | 0.0172 µM | 0.0418 µM |
| CCCCc1cn2ccccc2c1S(=O)(=O)c1ccc(OCCCN(CCCC)CCCC)cc1 | 0.022 µM | 0.284 µM |
| CCCCN(CCCC)CCCCOc1ccc(S(=O)(=O)c2c(C(C)C)cn3ccccc23)cc1 | 0.0013 µM | 0.0202 µM |
| CCCCN(CCCC)CCOc1ccc(S(=O)(=O)c2c(CC)cn3ccccc23)cc1 | 0.033 µM | 0.0722 µM |
| CCCN(CCC)CCCOc1ccc(S(=O)(=O)c2c(CC)cn3ccccc23)cc1 | 0.181 µM | 0.15 µM |
| CCCCc1cn2ccccc2c1S(=O)(=O)c1ccc(OCCCN(CCC)CCC)cc1 | 0.129 µM | 0.57 µM |
| CC(C)(C)NCCCOc1ccc(S(=O)(=O)c2c(C(C)(C)C)cn3ccccc23)cc1 | 0.09 µM | 0.443 µM |
| CCCCN(CCCC)CCCOc1ccc(S(=O)(=O)c2c(C3CC3)cn3ccccc23)cc1 | 0.0025 µM | 0.0109 µM |
| CCc1cn2ccccc2c1S(=O)(=O)c1ccc(OCCCNC(C)(C)C)cc1 | 0.13 µM | 0.413 µM |
| CC(C)c1cn2ccccc2c1S(=O)(=O)c1ccc(OCCCN2CCN(c3ccccc3)CC2)cc1 | 0.014 µM | 0.205 µM |
| CCN(CC)CCCOc1ccc(S(=O)(=O)c2c(C(C)C)cn3ccccc23)cc1 | 0.051 µM | 0.228 µM |
| CCCCN(CCCC)CCCOc1ccc(S(=O)(=O)c2c(C)cn3ccccc23)cc1 | 0.069 µM | 0.162 µM |
| CCCCN(CCCC)CCCCCOc1ccc(S(=O)(=O)c2c(CC)cn3ccccc23)cc1 | 0.02 µM | 0.0974 µM |
| CCCCN(CCCC)CCCOc1ccc(S(=O)(=O)c2c(C3CCCCC3)cn3ccccc23)cc1 | 0.113 µM | 4.07 µM |
| COC(=O)C1=C(C)NC(C)=C(C(=O)OC)C1c1ccccc1[N+](=O)[O-] [NIFEDIPINE] | 0.0025 µM | 0.00116 µM |

| Structure (SMILES) | IC50 [1] | IC50 (Rattus norvegicus) |
| --- | --- | --- |
| CCCCN(CCCC)CCCOc1ccc(S(=O)(=O)c2c(-c3ccccc3)cn3ccccc23)cc1 | 0.156 µM | 1.62 µM |
| CCCCCN(CCCCC)CCCOc1ccc(S(=O)(=O)c2c(C(C)C)cn3ccccc23)cc1 | 0.00089 µM | 0.0896 µM |
| CCCN(CCC)CCCOc1ccc(S(=O)(=O)c2c(C)cn3ccccc23)cc1 | 0.648 µM | 0.957 µM |
| CC(C)(C)NCCCOc1ccc(S(=O)(=O)c2c(C3CC3)cn3ccccc23)cc1 | 0.043 µM | 0.0665 µM |
| CC(C)c1cn2ccccc2c1S(=O)(=O)c1ccc(OCCCN2CCC(c3ccccc3)CC2)cc1 | 0.0066 µM | 0.0809 µM |
| CCCCN(CCCC)CCCOc1ccc(S(=O)(=O)c2c(C(C)C)cn3ccccc23)cc1 | 0.0021 µM | 0.0216 µM |
| CC(C)c1cn2ccccc2c1S(=O)(=O)c1ccc(OCCCNCc2ccccc2)cc1 | 0.0045 µM | 0.0228 µM |
| CCCCCCCCN(CCCCCCCC)CCCOc1ccc(S(=O)(=O)c2c(C(C)C)cn3ccccc23)cc1 | 0.0065 µM | 30.1 µM |
| CCCCN(CCCC)CCCOc1ccc(S(=O)(=O)c2c(CCC)cn3ccccc23)cc1 | 0.014 µM | 0.0543 µM |
| CCCCCN(CCCCC)CCCOc1ccc(S(=O)(=O)c2c(CC)cn3ccccc23)cc1 | 0.0063 µM | 0.0624 µM |
| COc1ccc([C@@H]2Sc3ccccc3N(CCN(C)C)C(=O)[C@@H]2OC(C)=O)cc1 [DILTIAZEM] | 0.059 µM | 0.303 µM |
| CCCCN(CCCC)CCCCOc1ccc(S(=O)(=O)c2c(CC)cn3ccccc23)cc1 | 0.0046 µM | 0.0333 µM |
| CCc1cn2ccccc2c1S(=O)(=O)c1ccc(OCCCN2CCCCC2)cc1 | 0.274 µM | 0.357 µM |
| CC(C)c1cn2ccccc2c1S(=O)(=O)c1ccc(OCCCNCCc2ccccc2)cc1 | 0.004 µM | 0.0815 µM |
| CCN(CC)CCCOc1ccc(S(=O)(=O)c2c(C)cn3ccccc23)cc1 |  | 3.39 µM |
| CCCCN(CCCC)CCCOc1ccc(S(=O)(=O)c2c(CC)cn3ccccc23)cc1 | 0.014 µM | 0.0313 µM |

Now from value to molecule:

| IC50 [1] | IC50 (Rattus norvegicus) | Structure (SMILES) |
| --- | --- | --- |
| 0.00074 µM | 0.0039 µM | COc1ccc(CCN(C)CCCOc2ccc(S(=O)(=O)c3c(C4CC4)cn4ccccc34)cc2)cc1OC |
| 0.0023 µM | 0.0216 µM | COc1ccc(CCN(C)CCCCOc2ccc(S(=O)(=O)c3c(C(C)C)cn4ccccc34)cc2)cc1OC |
|  | 0.102 µM | CCCN(CCC)CCCOc1ccc(S(=O)(=O)c2c(C(C)C)cn3ccccc23)cc1 |
| 0.0026 µM | 0.00786 µM | COc1cccc(CCN(C)CCCOc2ccc(S(=O)(=O)c3c(C(C)C)cn4ccccc34)cc2)c1 |
| 0.00061 µM | 0.0056 µM | COc1ccc(CCN(C)CCCOc2ccc(S(=O)(=O)c3c(C(C)C)cn4ccccc34)cc2)cc1OC [FANTOFARONE] |
| 0.0012 µM | 0.013 µM | COc1ccc(CNCCCOc2ccc(S(=O)(=O)c3c(C(C)C)cn4ccccc34)cc2)cc1OC |
| 0.0046 µM | 0.011 µM | CCc1cn2ccccc2c1S(=O)(=O)c1ccc(OCCCNCCc2ccc(OC)c(OC)c2)cc1 |
| 0.0087 µM | 0.0226 µM | COc1ccc(CCN(C)CCCOc2ccc(S(=O)(=O)c3c(C(C)C)cn4ccccc34)cc2)cc1 |
| 0.038 µM | 0.0471 µM | COc1ccc(CCN(C)CCCC(C#N)(c2ccc(OC)c(OC)c2)C(C)C)cc1OC (stereo unspecified) |
| 0.383 µM | 0.396 µM | COc1ccc(NCCCOc2ccc(S(=O)(=O)c3c(C(C)C)cn4ccccc34)cc2)cc1OC |
| 0.0006 µM | 0.00224 µM | COc1cc(CCN(C)CCCOc2ccc(S(=O)(=O)c3c(C(C)C)cn4ccccc34)cc2)cc(OC)c1OC |
| 0.201 µM | 0.39 µM | CC(C)c1cn2ccccc2c1S(=O)(=O)c1ccc(OCCCN(C)C)cc1 |
| 0.00053 µM | 0.00232 µM | COc1cc(CCNCCCOc2ccc(S(=O)(=O)c3c(C(C)C)cn4ccccc34)cc2)cc(OC)c1 |
| 0.0018 µM | 0.00505 µM | COc1ccc(CCNCCCOc2ccc(S(=O)(=O)c3c(C(C)C)cn4ccccc34)cc2)cc1OC |
| 0.0019 µM | 0.0047 µM | COc1ccc(CN(C)CCCOc2ccc(S(=O)(=O)c3c(C4CC4)cn4ccccc34)cc2)cc1OC |
| 0.0045 µM | 0.0146 µM | COc1ccc(CN(C)CCCCOc2ccc(S(=O)(=O)c3c(C(C)C)cn4ccccc34)cc2)cc1OC |
|  | 0.0134 µM | CCc1cn2ccccc2c1S(=O)(=O)c1ccc(OCCCN(C)CCc2ccc(OC)c(OC)c2)cc1 |
| 0.00084 µM | 0.0187 µM | CCCCN(CCCOc1ccc(S(=O)(=O)c2c(C(C)C)cn3ccccc23)cc1)CCc1ccc(OC)c(OC)c1 |
| 0.00062 µM | 0.00318 µM | COc1ccc(CN(C)CCCOc2ccc(S(=O)(=O)c3c(C(C)C)cn4ccccc34)cc2)cc1OC |
| 0.00019 µM | 0.00212 µM | COc1cc(CCN(C)CCCOc2ccc(S(=O)(=O)c3c(C(C)C)cn4ccccc34)cc2)cc(OC)c1 |
